Measured values gathered from unrelated publications.
Each line is one published result; the experiments were not run side by side.
Target: Interleukin-1 receptor-associated kinase 1 (IRAK1, Homo sapiens, UniProt P51617)

SMILES | assay | conditions | quantity | value
CNC(=O)Nc1ccc2c(c1)[C@@]1(CC2)OC(=O)N(CC(=O)N(Cc2ccc(F)cc2)[C@@H](C)C(F)(F)F)C1=O | cell-free assay, competition with immobilised ligand | 1 µM | remaining binding | 88%
CCN(CC)c1ccc(C2=NNC(=O)CC2C)cc1[N+](=O)[O-] (stereo not drawn) | enzyme activity, inhibitor | 10 µM | remaining activity | 89%
Oc1cccc(-c2nc(N3CCOCC3)c3oc4ncccc4c3n2)c1 | cell-free assay | 0.5 µM | remaining signal | 84.2%
CN(C)C1CCN(CC#Cc2nn(C3CCCC3)c3nc(NCc4ccccc4)ncc23)C1 (stereo not drawn) | enzyme activity, inhibitor, FRET | 10 µM | inhibition | 37%
Cc1ccc(NC(=O)c2ccc(C)c(C(F)(F)F)c2)cc1C#Cc1nn(C2CCC(O)CC2)c2ncnc(N)c12 (stereo not drawn) | cell-free assay | 10 µM | remaining signal | 30%
NS(=O)(=O)c1cc(NC(=O)C2(c3ccccc3Cl)CC2)ccc1Oc1cccc(Cl)c1 | cell-free assay, competition with immobilised ligand | 1 µM | remaining binding | 79%
FC(F)(F)Oc1cccc(-c2cnc3ccc(-c4ccncc4)nn23)c1 | enzyme activity, inhibitor, radiometric | 5 µM | activity vs control | 24%
CCCS(=O)(=O)Nc1ccc(F)c(C(=O)c2c[nH]c3ncc(-c4ccc(Cl)cc4)cc23)c1F | enzyme activity, inhibitor | 1 µM | inhibition | < 10%
Cc1nc(Cc2cccc(C(F)(F)F)c2)sc1-c1ccc(C(N)=O)nc1 | cell-free assay, competition with immobilised ligand | 1 µM | remaining binding | 100%
COc1cc(-c2cc(-c3ccc(N4CCNCC4)cc3)cnc2C)cc(OC)c1OC | enzyme activity, inhibitor | 0.1 µM | inhibition | 2%
COc1cc(/C=C/C(=O)CC(=O)/C=C/c2ccc(O)c(OC)c2)ccc1O | enzyme activity, inhibitor | 1 µM | activity vs control | 97%
CNC(=O)Nc1ccc2c(c1)CC[C@@]21OC(=O)N(CC(=O)N(Cc2ccc(F)cc2)[C@@H](C)C(F)(F)F)C1=O | cell-free assay, competition with immobilised ligand | 1 µM | remaining binding | 71%
CCN(CC)CCNC(=O)c1c(C)[nH]c(/C=C2\C(=O)Nc3ccc(F)cc32)c1C | enzyme activity, inhibitor | 0.3 µM | inhibition | 31%
Cc1cc(NC(=O)c2cccc3cc(-c4cccc5[nH]nc(N)c45)ccc23)ccc1F | enzyme activity, inhibitor | 0.1 µM | activity vs control | 100%
CNC(=O)c1cc(Oc2ccc(NC(=O)Nc3ccc(Cl)c(C(F)(F)F)c3)cc2)ccn1 | enzyme activity, inhibitor | 0.3 µM | inhibition | -4%
c1ccc(CNc2nc(N3CCOc4ccccc43)nc3c2CCCC3)cc1 | target engagement in cells, inhibitor, chemoproteomics | 20 mM | inhibition | -2.4%
c1ccc(N2CCN(Cc3nc4ccccc4[nH]3)CC2)nc1 | binding, competition with immobilised ligand | 1 µM | remaining binding | 100%
Cc1ccc(Nc2nccc(N(C)c3ccc4c(C)n(C)nc4c3)n2)cc1S(N)(=O)=O | enzyme activity, inhibitor | 0.3 µM | inhibition | -6%
Cc1cnc(NC2CCOCC2)nc1-n1cnc(C(=O)NC(CN)c2cc(F)cc(Cl)c2)c1 (stereo not drawn) | enzyme activity, inhibitor, radiometric | 1 µM | remaining activity | 101%
O=C(NC[C@@H]1[C@H]2CN(C(=O)OCc3cc(C(F)(F)F)cc(C(F)(F)F)c3)C[C@@H]12)c1ccc2[nH]nnc2c1 | cell-free assay, competition with immobilised ligand | 1 µM | remaining binding | 98%
CC(C)(C)c1nc2c(s1)c1nc(N)ncc1c1ccc(NS(=O)(=O)c3c(F)cccc3F)c(F)c12 | enzyme activity, inhibitor, radiometric | 1 µM | remaining activity | 90%
CC(C)(O)[C@H]1CC[C@H](Nc2ccc3ncc(-c4cccc(C(F)(F)F)c4)n3n2)CC1 | enzyme activity, inhibitor | 1 µM | remaining activity | 87.1%
COc1cc(Nc2cnc(C#N)c(O[C@H](C)CN(C)C)n2)ncc1-c1cnn(C)c1 | enzyme activity, inhibitor, radiometric | 1 µM | remaining activity | 17%
COCCOc1nc(-c2ccc(Cl)nc2)nc2c1CN(C(=O)c1ncn3ccccc13)CC2 | cell-free assay, competition with immobilised ligand | 0.1 µM | remaining binding | 100%
Cc1sc(C(=O)NC2COC2)cc1-n1cc(NC(=O)Nc2c(F)cccc2Cl)cn1 | enzyme activity, inhibitor | 10 µM | remaining activity | 79.9%
Cc1ccc(C(=O)Nc2ccc(CN3CCN(C)CC3)c(C(F)(F)F)c2)cc1C#Cc1cnc2cccnn12 | enzyme activity, inhibitor | 23.5 nM | remaining activity | 54%
Cc1nc(N2CC[C@@H](O)C2)ncc1-c1cc(C(F)(F)F)cc2[nH]ncc12 | binding, competition with immobilised ligand | 1 µM | remaining binding | 100%
O=C1Nc2ccc(Cl)cc2C1=Cc1cc(Cl)c(O)c(Cl)c1 | cell-free assay | 0.5 µM | remaining signal | 95.4%
CCCCNc1ncc2c(-c3ccc(F)cc3)nn(C[C@H]3CC[C@H](N)CC3)c2n1 | target engagement in cells, inhibitor, chemoproteomics | 20 mM | inhibition | 51.5%
COc1cc2nccc(Oc3ccc(NC(=O)c4c5n(n(-c6ccc(F)cc6)c4=O)CCCC5)cc3)c2cc1OC | enzyme activity, inhibitor | 0.1 µM | inhibition | -7%
